Measurements taken from ChEMBL document CHEMBL4368943 (J Med Chem, 2019).
Calls of active or inactive are those of the source. No cut-off for these calls is given here.

Legend:
[1] = target: T1, Protein cereblon/Estrogen receptor/Cullin-4A (Homo sapiens) (UniProt P03372+Q96SW2+Q13619); experiment: Protac activity against cereblon/cullin 4A/ERalpha in human MCF7 cells assessed as ERalpha degradation by measuring ER protein/GADPH ratio at 1 nM after 4 hrs by Western blot analysis relative to control; type: cell-based
T1 sequence (P03372 whole entry, looked up): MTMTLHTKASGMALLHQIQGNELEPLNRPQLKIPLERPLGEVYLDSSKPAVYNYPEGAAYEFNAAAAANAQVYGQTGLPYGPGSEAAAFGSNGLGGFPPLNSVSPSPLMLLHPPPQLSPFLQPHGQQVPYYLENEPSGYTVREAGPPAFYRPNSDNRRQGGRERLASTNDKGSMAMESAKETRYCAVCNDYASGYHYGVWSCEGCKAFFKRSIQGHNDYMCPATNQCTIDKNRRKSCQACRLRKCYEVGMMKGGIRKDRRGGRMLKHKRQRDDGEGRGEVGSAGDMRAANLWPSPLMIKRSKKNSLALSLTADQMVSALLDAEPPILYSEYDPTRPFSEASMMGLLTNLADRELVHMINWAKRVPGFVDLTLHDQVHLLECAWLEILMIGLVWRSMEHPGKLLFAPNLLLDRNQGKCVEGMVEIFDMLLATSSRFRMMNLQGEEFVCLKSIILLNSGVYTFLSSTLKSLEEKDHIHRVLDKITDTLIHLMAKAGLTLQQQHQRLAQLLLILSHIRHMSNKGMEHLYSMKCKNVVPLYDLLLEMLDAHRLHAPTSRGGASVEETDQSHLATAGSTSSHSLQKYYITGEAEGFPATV
T1 sequence (Q13619 whole entry, looked up): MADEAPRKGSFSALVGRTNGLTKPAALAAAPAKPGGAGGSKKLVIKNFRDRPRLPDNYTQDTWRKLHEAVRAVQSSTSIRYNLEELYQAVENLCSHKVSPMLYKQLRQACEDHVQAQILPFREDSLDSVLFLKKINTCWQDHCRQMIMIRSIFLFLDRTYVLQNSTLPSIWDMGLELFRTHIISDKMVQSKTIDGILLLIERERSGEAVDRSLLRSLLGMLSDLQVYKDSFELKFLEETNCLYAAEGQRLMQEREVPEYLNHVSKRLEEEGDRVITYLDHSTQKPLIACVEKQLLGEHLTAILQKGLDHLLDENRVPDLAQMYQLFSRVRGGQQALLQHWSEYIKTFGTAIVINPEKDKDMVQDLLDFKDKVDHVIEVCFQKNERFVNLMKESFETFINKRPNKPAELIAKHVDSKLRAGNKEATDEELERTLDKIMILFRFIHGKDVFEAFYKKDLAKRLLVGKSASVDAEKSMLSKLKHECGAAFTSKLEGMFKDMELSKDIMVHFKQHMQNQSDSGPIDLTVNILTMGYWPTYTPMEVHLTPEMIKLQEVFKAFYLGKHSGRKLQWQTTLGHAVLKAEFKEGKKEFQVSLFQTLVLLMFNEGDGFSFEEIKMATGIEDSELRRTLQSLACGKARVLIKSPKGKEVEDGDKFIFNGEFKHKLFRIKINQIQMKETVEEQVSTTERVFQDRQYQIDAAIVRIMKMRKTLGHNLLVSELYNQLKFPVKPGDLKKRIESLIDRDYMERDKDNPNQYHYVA
T1 sequence (Q96SW2 whole entry, looked up): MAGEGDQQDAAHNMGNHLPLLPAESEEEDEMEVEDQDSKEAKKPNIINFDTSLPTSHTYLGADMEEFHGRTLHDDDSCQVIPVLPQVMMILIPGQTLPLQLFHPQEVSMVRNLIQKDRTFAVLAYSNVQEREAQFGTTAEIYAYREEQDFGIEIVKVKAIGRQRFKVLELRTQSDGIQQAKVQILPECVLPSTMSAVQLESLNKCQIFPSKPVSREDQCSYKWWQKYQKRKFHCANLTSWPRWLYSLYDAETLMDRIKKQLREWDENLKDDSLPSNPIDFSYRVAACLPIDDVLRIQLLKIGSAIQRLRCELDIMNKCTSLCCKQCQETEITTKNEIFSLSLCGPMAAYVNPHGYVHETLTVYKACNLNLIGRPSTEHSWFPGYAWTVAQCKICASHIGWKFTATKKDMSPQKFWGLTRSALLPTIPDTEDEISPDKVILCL
Outline: (§1)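 MCF-7 cells (DMEM, 10% FBS, passages 3−8) exposed 4 h. Lysed in RIPA with protease inhibitors; equal protein on 10% SDS-PAGE, PVDF, anti-ERα blot. Membranes stripped and reprobed for GAPDH. ERα/GAPDH ratio normalized to DMSO = 100; DC50 from densitometry of the dose series.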

[2] = target: T1, Protein cereblon/Estrogen receptor/Cullin-4A (Homo sapiens); experiment: Protac activity against cereblon/cullin 4A/ERalpha in human MCF7 cells assessed as ERalpha degradation by measuring ER protein/GADPH ratio at 10 nM after 4 hrs by Western blot analysis relative to control; type: cell-based; outline: as §1
[3] = target: T1, Protein cereblon/Estrogen receptor/Cullin-4A (Homo sapiens); experiment: Protac activity against cereblon/cullin 4A/ERalpha in human MCF7 cells assessed as ERalpha degradation by measuring ER protein/GADPH ratio at 100 nM after 4 hrs by Western blot analysis relative to control; type: cell-based; outline: as §1
[4] = target: T1, Protein cereblon/Estrogen receptor/Cullin-4A (Homo sapiens); experiment: Protac activity against cereblon/cullin 4A/ERalpha in human MCF7 cells assessed as ERalpha degradation by measuring ER protein/GADPH ratio at 1000 nM after 4 hrs by Western blot analysis relative to control; type: cell-based; outline: as §1
[5] = target: T2, von Hippel-Lindau disease tumor suppressor/Estrogen receptor/Cullin-2 (Homo sapiens, UniProt P03372+P40337+Q13617); experiment: Protac activity against VHL/cullin2/ERalpha in human MCF7 cells assessed as ERalpha degradation by measuring ER protein/GADPH ratio at 1 nM after 4 hrs by Western blot analysis relative to control; type: cell-based; outline: as §1
T2 sequence (P03372 whole entry, looked up): as the sequence (P03372 whole entry, looked up) above
T2 sequence (P40337 whole entry, looked up): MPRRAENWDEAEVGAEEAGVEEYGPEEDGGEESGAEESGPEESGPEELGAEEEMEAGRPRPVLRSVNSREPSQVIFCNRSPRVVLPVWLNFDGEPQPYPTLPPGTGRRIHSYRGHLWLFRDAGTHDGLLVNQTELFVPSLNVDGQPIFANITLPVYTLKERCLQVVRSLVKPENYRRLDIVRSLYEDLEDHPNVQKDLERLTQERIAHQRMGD
T2 sequence (Q13617 whole entry, looked up): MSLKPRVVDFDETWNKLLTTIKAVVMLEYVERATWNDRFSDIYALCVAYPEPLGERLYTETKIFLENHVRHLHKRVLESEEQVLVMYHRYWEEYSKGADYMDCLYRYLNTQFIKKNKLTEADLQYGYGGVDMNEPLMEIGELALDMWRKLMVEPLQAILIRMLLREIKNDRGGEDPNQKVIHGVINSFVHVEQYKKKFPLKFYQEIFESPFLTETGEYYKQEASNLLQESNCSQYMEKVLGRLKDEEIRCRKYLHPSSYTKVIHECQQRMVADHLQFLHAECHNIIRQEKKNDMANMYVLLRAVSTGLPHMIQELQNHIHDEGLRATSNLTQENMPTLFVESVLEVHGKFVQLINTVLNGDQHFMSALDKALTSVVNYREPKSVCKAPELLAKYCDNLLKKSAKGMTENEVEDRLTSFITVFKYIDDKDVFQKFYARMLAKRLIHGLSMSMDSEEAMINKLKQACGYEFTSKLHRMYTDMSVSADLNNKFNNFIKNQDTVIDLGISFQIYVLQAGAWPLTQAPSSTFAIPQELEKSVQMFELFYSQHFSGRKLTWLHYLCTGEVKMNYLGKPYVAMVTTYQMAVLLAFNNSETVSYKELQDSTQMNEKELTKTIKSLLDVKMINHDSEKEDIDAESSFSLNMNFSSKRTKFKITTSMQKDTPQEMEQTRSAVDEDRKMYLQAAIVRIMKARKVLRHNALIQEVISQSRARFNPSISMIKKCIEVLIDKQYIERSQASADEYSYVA

[6] = target: T2, von Hippel-Lindau disease tumor suppressor/Estrogen receptor/Cullin-2; experiment: Protac activity against VHL/cullin2/ERalpha in human MCF7 cells assessed as ERalpha degradation by measuring ER protein/GADPH ratio at 10 nM after 4 hrs by Western blot analysis relative to control; type: cell-based; outline: as §1
[7] = target: T2, von Hippel-Lindau disease tumor suppressor/Estrogen receptor/Cullin-2; experiment: Protac activity against VHL/cullin2/ERalpha in human MCF7 cells assessed as ERalpha degradation by measuring ER protein/GADPH ratio at 100 nM after 4 hrs by Western blot analysis relative to control; type: cell-based; outline: as §1
MCF7 [8] = experiment: Inhibition of cell growth in human MCF7 cells after 4 days by wst-8-based colorimetric analysis; type: functional; details: MCF7, 96 h
Outline: (§2)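 Cells seeded at 1500/well overnight, then exposed to graded compound doses for 4 days. Growth read by colorimetric WST-8 assay. GI50 from fitted curves. MCF-7 cells were kept in DMEM, 10% FBS, passages 3−8; human mammary epithelial cells were run the same way.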

MCF7 [9] = experiment: Inhibition of cell growth in human MCF7 cells after 4 days by wst-8-based colorimetric analysis relative to control; type: functional; outline: as §2
MCF7 [10] = experiment: Antiproliferative activity against human MCF7 cells at 10 to 300 nM after 5 days by crystal violet staining based assay; type: functional, cell-based
Outline: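 MCF-7 cells in DMEM with 10% FBS and penicillin/streptomycin, passages 3−8, exposed to compounds at 10, 100 and 300 nM for 5 days, then fixed and stained with crystal violet.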

Ratio [1]	Ratio [2]	Ratio [3]	Ratio [4]	Ratio [5]	Ratio [6]	Ratio [7]	GI50 (MCF7 [8]) [pM]	Compound	Imax (MCF7 [9]) [%]	Activity (MCF7 [10])
143	135	160	174					CCN(CCCCCCC#Cc1cccc2c1CN(C1CCC(=O)NC1=O)C2=O)CCOc1ccc(C(=O)c2c(-c3ccc(O)cc3)sc3cc(O)ccc23)cc1 (configuration not stated)		
				89	171	159	28	CCNCCc1ccc(CN(CC)c2cc(OC)ccc2[C@@H]2CCc3cc(O)ccc3C2)cc1 [ELACESTRANT]	25.7	
							79	O=C(c1ccc(OCCN2CCCCC2)cc1)c1c(-c2ccc(O)cc2)sc2cc(O)ccc12 [RALOXIFENE]	34	Active
